Source: PubChem
This is a sample that favours compounds with a hit; in the whole collection about 1.9% have one here.
CHRM4 agonist = agonists of human muscarinic M4 receptor (CHRM4); hit rate 0.14% among 360,000; activation, % at 3 µM; CHO-K1 hM4/Gqi5, Fluo-8 calcium fluorescence; vehicle 0%, full acetylcholine response 100%; P08173;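 active = activation above the run mean over all test wells plus 3 SD, cut at about 32% in these data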;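 also: peak over basal fluorescence ratio per well then scaled between controls; 0% = DMSO wells and 100% = acetylcholine at EC100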
Target sequence (P08173 whole entry, looked up): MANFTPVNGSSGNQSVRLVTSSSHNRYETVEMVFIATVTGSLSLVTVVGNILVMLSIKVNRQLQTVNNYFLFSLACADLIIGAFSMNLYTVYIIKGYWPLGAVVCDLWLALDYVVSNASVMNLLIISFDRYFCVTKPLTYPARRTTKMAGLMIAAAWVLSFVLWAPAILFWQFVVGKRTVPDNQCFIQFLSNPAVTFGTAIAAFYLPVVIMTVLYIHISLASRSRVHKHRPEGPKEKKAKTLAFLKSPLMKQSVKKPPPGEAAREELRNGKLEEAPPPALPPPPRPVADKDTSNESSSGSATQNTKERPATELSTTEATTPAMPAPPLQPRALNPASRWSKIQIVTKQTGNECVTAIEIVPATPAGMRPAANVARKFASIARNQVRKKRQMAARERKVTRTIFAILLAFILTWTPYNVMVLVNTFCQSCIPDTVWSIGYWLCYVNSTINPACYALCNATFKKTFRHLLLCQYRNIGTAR
CHRM4 antagonist = blocks acetylcholine activation of human M4 receptor. CHO-hM4 cells, ACh EC80, Fluo-8 calcium fluorescence. AID 624125. inhibition, % at 3 µM. hit rate 0.73% among 360,000. P08173;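 active = inhibition above its plate's cutoff, the mean inhibition of sample wells plus 3 SD, cut at about 27% in these data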;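 also: 0% = acetylcholine EC80 with DMSO and 100% = DMSO without agonist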
M5 PAM = CHRM5 positive allosteric modulation; AID 624038; hit rate 0.3% among 360,000; activation, % at 3 µM; CHO-K1 hM5, Fluo-8 calcium, ACh EC20 PAM; 0% = ACh EC20, 100% = ACh EC100;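 active = activation above the run cutoff, the mean activation of all test compounds plus 3 SD, cut at about 18% in these data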
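Assay system: CHO-K1 hM5 cells. Also added: acetylcholine at EC20 concentration, added after compound. Dosing: 3 µM, single dose. Times: compound preincubation 140 s before EC20 acetylcholine addition. Signal: Fluo-8 calcium fluorescence. Measure: % activation relative to EC20 and EC100 ACh responses. Repeats: singlicate, one well per test compound.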
M4 PAM = CHRM4 positive allosteric modulation; CHO-K1 hM4/Gqi5, Fluo-8 calcium fluorescence, ACh EC20; 0% = ACh EC20, 100% = maximal ACh; AID 624126; hit rate 0.4% among 360,000; activation, % at 3 µM; P08173;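 active = activation above its plate's cutoff, the mean activation of sample wells plus 3 SD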
CHRM5 antagonist = blocks acetylcholine activation of human M5 receptor; P08912; CHO-hM5 cells, Fluo-8 calcium fluorescence, ACh EC80; inhibition, % at 3 µM; hit rate 0.59% among 360,000;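 active = inhibition above a per-plate cutoff, the mean of that plate's test compounds plus 3 SD, cut at about 27% in these data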;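 also: 0% = acetylcholine EC80 with DMSO and 100% = DMSO without agonist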
CHRM5 agonist = CHRM5 agonism in calcium assay | P08912 | CHO-K1 hM5 cells, Fluo-8 calcium fluorescence; 0% DMSO wells, 100% maximal acetylcholine response | activation, % at 3 µM | hit rate 0.19% among 360,000;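 active = activation above the run's mean over test compounds plus 3 SD, cut at about 23% in these data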;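 also: signal is peak over basal fluorescence ratio across the kinetic read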
The depositor's hits bear a star.

SMILES	CHRM4 agonist	CHRM4 antagonist	M5 PAM	M4 PAM	CHRM5 antagonist	CHRM5 agonist
CCN(CC)c1ccc(/C=C(/C#N)C(=O)NC(C)C)o1	10	7	-1	5	14	6
COc1ccc(NC(=O)c2nnn(CC(=O)Nc3ccc4c(c3)OCO4)c2N)cc1OC	0	2	-6	2	19	-6
CC1C(=O)N(Cc2cn(CC3CCCCC3)nn2)CCS(=O)(=O)N1Cc1ccc(-c2ccccc2)cc1 (stereo not given)	3	1	-2	0	2	1
Cc1cc(C)nc(/N=C(\N)N(Cc2ccccc2)Cc2ccccc2)n1	6	39*	-23	-22	92*	-9
CSc1ccc2c(c1)N(CCC1CCCCN1C)c1ccccc1S2 (stereo not given)	19	98*	-19	-19	100*	4
CCN(CC)CCNC(=O)c1ccc(NC(=O)Cc2ccccc2F)cc1	0	-6	7	8	-5	-11
CC(=O)c1c(C)[nH]c(C)c1C(C)=O	1	-8	27*	32*	-18	0
COc1ccc(-c2cc(C(=O)N3CCN(c4ccccc4O)CC3)c3ccccc3n2)cc1OC	15	19	-15	-8	28*	-3
O=C1NC(=O)C(c2ccccc2)(c2ccccn2)N1 (stereo not given)	1	-3	-1	4	11	2
CCOc1ccc2nc(NC(=O)Nc3ccccc3)sc2c1	5	5	-6	-5	2	-1
O=C(O)CP(=O)(c1ccccc1)c1ccccc1	1	2	-5	22*	-6	-2
COc1cccc(N2CCN(c3ncnc4c3[nH]c3ccc(F)cc34)CC2C)c1 (stereo not given)	28	85*	-23	-23	77*	7
COCOCCn1cc(CN2CCS(=O)(=O)N(Cc3ccc(-c4ccc(F)cc4)cc3)C(CC(C)C)C2=O)nn1 (stereo not given)	12	0	-5	-2	19	0
On1ccccc1=S	3	31*	-2	0	23	3
CCCN1C(=O)/C(=C/c2c(N3CCNC(=O)C3CC(=O)OCC)nc3c(C)cccn3c2=O)SC1=S (stereo not given)	12	13	-24	-10	22	25*
CCNC(=O)C1(C)CCN(C(=O)c2c(-c3ccccc3)noc2C)C1 (stereo not given)	0	2	3	-6	-1	-1
CCOCC(=O)Nc1ccccc1C(=O)O	6	-11	6	26*	-4	0
COc1ccc(NC(=O)CSc2ncnc3c2cnn3Cc2ccccc2)cc1OC	5	29*	-11	14	13	0
COc1ccc(C(=O)Nc2ccc(N3CCN(C(=O)C(C)C)CC3)cc2)cc1[N+](=O)[O-]	1	-3	0	23*	10	3
Fc1cccc(NC(=S)NC2CCCCCCC2)c1	14	-7	-17	-6	27*	4
CC1=C/C(=C\C=C(C#N)C#N)N(C)c2ccccc21	10	2	-13	-1	17	43*
O=C(NCc1cccnc1)Nc1cccc([N+](=O)[O-])c1	1	-3	-11	-1	28*	-5
CCCCC(=O)Nc1ccc2c(c1)nc1n2CCOC1	0	-9	-1	2	-5	-1
C=C[C@]1(C)C=C2C(=O)[C@@]3(O)OC(=O)[C@@]4(CCCC(C)(C)[C@H]34)[C@@]2(O)CC1	10	-8	2	2	6	17
CC(C)C[C@H]1CN(CCCC[C@H]2CNC(=O)C(=O)N2CCC2CCCCC2)C(=O)C(=O)N1CCc1ccccc1	0	8	-7	-1	4	-3
SMILES	CHRM4 agonist	CHRM4 antagonist	M5 PAM	M4 PAM	CHRM5 antagonist	CHRM5 agonist
O=C(c1ccncc1)N1N=C(c2ccc(Br)cc2)CC1c1ccccc1O (stereo not given)	11	6	-9	-13	32*	-3
Cc1ccc(Cl)cc1-c1cc(C(=O)NCC2CCCCC2)[nH]n1	2	-18	10	7	-2	5
CC(=O)OCCn1c2nc(=O)[nH]c(=O)c-2nc2cc(C)c(C)cc21	229*	37*	-30	-18	42*	418*
COc1cccc(CN(C)C(=O)c2cc(COc3ccc4ncccc4c3)on2)c1	24	34*	-35	-20	40*	4
Cc1ccc(CC2C(=O)N(c3ccc(C)cc3)C(=O)C2C)cc1 (stereo not given)	0	-26	-1	11	-16	-7
O=C(Cc1ccc(Cl)cc1Cl)Nc1ccncc1Cl	11	3	-13	-6	30*	3
CCCCN1C(N)=NC[C@@H]1Cc1ccc(O)cc1	0	10	-5	5	9	-3
Cc1ccccc1CN1C(=O)c2ccccc2C1c1nnnn1-c1ccc2c(c1)OCCO2 (stereo not given)	8	-15	-2	8	5	10
Cc1cccc(C)c1NC(=O)CN(C)C(=O)[C@H](C)NC(=O)c1ccco1	1	-8	-3	24*	8	0
CCOC(=O)C1(C)CCCN(C(=O)c2ccc(OC)cc2OC)C1 (stereo not given)	1	-19	-4	4	11	0
Nc1c(C(=O)N2CCCCC2)sc2nc3c(cc12)CCCC3	0	-2	0	-3	-3	-2
COc1cccc(C(=O)NCCS(=O)(=O)N2CCN(c3ccccc3)CC2)c1OC	4	-16	-2	-1	3	1
C[C@H]1CN([C@@H](C)CO)C(=O)c2cc(C3=CCCC3)cnc2O[C@@H]1CN(C)C(=O)c1ccncc1	0	15	-1	-3	-3	1
Cc1cccc(C)c1NC(=O)C(c1cc2ccccc2o1)N1CCC(c2ccccc2)CC1 (stereo not given)	1	-1	2	-3	-2	2
CCOc1ccc(-c2nc(CSCC(=O)N3CCN(c4cccc(OC)c4)CC3)c(C)o2)cc1	20	3	-20	-11	27*	7
COc1ccc(N(C)S(=O)(=O)c2cccc(C(=O)OCC(=O)c3c(N)n(C)c(=O)n(C)c3=O)c2)cc1	31	38*	-40	-16	19	5
Cc1ccc(C)c(OCCn2cc(C(=O)O)c3ccccc32)c1	17	1	-9	0	23	1
CN(C)CCC=C1c2ccccc2CCc2ccccc21	3	95*	-19	-17	99*	0
